The record followed here is ChEMBL document CHEMBL4190330, “Discovery of Potent and Selective A2A Antagonists with Efficacy in Animal Models of Parkinson's Disease and Depression” (ACS Med Chem Lett, 2017).

pKi: −log10 of the molar value.

The target of data set [1] is T1, Adenosine receptor A2a (Homo sapiens, UniProt P29274). Description: Displacement of [3H]ZM241385 from human A2A receptor expressed in HEK293 cell membranes after 90 mins radioligand binding assay. Summed up: (§1)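 Membranes from HEK-293 cells overexpressing the relevant human adenosine receptor subtype; all points in triplicate; Ki derived from 8-concentration IC50 curves.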
T1 sequence (P29274 whole entry): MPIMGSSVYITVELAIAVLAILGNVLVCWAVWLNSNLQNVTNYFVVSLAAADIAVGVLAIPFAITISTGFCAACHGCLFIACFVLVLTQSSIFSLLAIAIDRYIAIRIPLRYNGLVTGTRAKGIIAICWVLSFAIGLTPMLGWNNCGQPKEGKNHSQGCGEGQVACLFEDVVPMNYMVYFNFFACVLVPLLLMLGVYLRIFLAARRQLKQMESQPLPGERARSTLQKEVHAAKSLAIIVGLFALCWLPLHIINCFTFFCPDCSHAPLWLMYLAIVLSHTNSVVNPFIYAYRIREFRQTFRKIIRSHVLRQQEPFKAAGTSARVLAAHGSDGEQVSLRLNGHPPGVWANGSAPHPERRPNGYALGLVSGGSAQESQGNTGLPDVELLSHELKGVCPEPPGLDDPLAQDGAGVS

For data set [2], the target named is T2, Adenosine receptor A1 (Homo sapiens) (UniProt P30542).
T2 sequence (whole entry): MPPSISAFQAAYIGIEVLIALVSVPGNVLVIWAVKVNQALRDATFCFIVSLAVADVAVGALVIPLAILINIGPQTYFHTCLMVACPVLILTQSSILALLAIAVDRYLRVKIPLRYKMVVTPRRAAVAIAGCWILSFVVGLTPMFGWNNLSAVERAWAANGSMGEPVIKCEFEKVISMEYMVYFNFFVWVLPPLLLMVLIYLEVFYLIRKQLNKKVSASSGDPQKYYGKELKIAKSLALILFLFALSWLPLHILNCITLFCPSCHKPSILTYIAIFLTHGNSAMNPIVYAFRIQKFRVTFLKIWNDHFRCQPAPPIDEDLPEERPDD
Briefly: Displacement of [3H]-DPCPX from human A1 receptor expressed in HEK293 cell membranes at 1 uM after 90 mins radioligand binding assay relative to control. A general note: In a radioligand displacement assay an active substance lowers the binding of a labelled ligand.

The nature of data set [3]: Metabolic stability in human liver microsomes. Format: ADME, microsome. On the technique in general: Liver microsomes are a subcellular fraction often used to study metabolism.
Data set [4] can be described thus: Metabolic stability in rat liver microsomes. Format: ADME, microsome.
The target of data set [5] is T1, Adenosine receptor A2a. Briefly: Antagonist activity at human A2A receptor expressed in HEK293 cell membranes assessed as reduction in CGS-21680-induced cAMP level pretreated for 15 mins followed by CGS-21680 addition measured after 30 mins by HTRF assay. Format: functional, cell-based. Summed up:
(§2)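 HTRF-based cAMP functional assay; each compound tested at 12 concentrations, every point in triplicate; Ki given as mean of two independent experiments (n=2).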
(In general: cAMP levels reflect the balance of adenylyl cyclase and phosphodiesterase activity.)

Data set [6] addresses Adenosine receptor A2a (Rattus norvegicus, UniProt P30543). Description: Antagonist activity at rat A2A receptor assessed as reduction in CGS-21680-induced cAMP level pretreated for 15 mins followed by CGS-21680 addition measured after 30 mins by HTRF assay. Format: functional. The procedure, abridged:
as §2

Data set [7] concerns the target T3, Adenosine receptor A1 (Homo sapiens, UniProt P30542).
T3 sequence (P30542 whole entry): T2 sequence (whole entry)
Description: Displacement of [3H]-DPCPX from human A1 receptor expressed in HEK293 cell membranes after 90 mins radioligand binding assay. Summed up:
as §1

Data set [8] is filed under the species Homo sapiens. Briefly: Selectivity ratio of Ki for displacement of [3H]-DPCPX from human A1 receptor expressed in HEK293 cell membranes to Ki for displacement of [3H]ZM241385 from human A2A receptor expressed in HEK293 cell membranes. Summed up: (§3)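 Radioligand binding used membranes from HEK-293 cells overexpressing each human adenosine receptor isoform. Points were run in triplicate, and 8-concentration IC50 curves were plotted to give Ki. The selectivity value is the Ki at the off-target isoform divided by the Ki at hA2A.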

For data set [9], the species on record is Homo sapiens. Briefly: Selectivity ratio of Ki for displacement of [3H]-MRS-1754 from human A2B receptor expressed in HEK293 cell membranes to Ki for displacement of [3H]ZM241385 from human A2A receptor expressed in HEK293 cell membranes. The procedure, abridged: as §3
For data set [10], the species on record is Homo sapiens. Description: Selectivity ratio of Ki for displacement of [3H]-HEMADO from human A3 receptor expressed in HEK293 cell membranes to Ki for displacement of [3H]ZM241385 from human A2A receptor expressed in HEK293 cell membranes. Summed up:
as §3

Data set [11] in a line: Solubility of the compound at pH 7.4. Format: physicochemical. The following applies: buffer.

Adenosine receptor A2a (Rattus norvegicus, UniProt P30543), sequence (P30543 whole entry): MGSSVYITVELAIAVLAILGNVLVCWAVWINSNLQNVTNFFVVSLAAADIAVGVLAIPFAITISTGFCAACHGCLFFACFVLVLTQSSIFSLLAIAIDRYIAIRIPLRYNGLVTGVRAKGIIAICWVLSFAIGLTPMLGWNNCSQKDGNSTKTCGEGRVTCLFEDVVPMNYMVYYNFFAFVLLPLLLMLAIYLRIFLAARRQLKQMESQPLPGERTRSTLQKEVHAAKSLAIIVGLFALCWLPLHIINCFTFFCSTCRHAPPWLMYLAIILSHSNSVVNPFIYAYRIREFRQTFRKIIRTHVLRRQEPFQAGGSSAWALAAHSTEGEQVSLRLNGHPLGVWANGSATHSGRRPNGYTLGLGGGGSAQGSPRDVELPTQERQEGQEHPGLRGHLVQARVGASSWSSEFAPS

For orientation: pKi means the negative decadic logarithm of the Ki, by convention in mol/L. In general, inhibition refers to the share of the control response that was lost under treatment. Read a high inhibition as a strong effect. In data set [1], `COc1ccc(N2CCN(CCn3c(=O)n(C)c4c3nc(N)n3nc(-c5ccco5)nc43)CC2)cn1` had a pKi of 8.35. In data set [2], this molecule showed an inhibition of 61%. Moreover, the Stability result in [3] and in data set [4] was “Stable” in each case.

On to `COCCOc1cccc(N2CCN(CCn3c(=O)n(C)c4c3nc(N)n3nc(-c5ccco5)nc43)CC2)c1`, for which the negative logarithm of the Ki (pKi) in data set [5] was 9.30; in data set [1], 9.30; in [6] it was 8.41. The molecule also had an inhibition in data set [2] of 63%. For the same molecule, the Stability result in data set [3] and in [4] was “Stable” each time.

`Cn1c(=O)n(CCN2CCN(c3ccc(OCCOC4CC4)cc3)CC2)c2nc(N)n3nc(-c4ccco4)nc3c21` showed a pKi in data set [1] of 8.70. For the same molecule, in [2], the inhibition came to 66%. The Stability entry in data set [3] and in [4] was “Stable” each time.

As a reminder, the solubility is how much of the substance goes into solution per volume. Read a high solubility as a readily soluble substance. In the case of `Cn1c(=O)n(CCN2CCN(c3ccc(C#N)cc3)CC2)c2nc(N)n3nc(-c4ccco4)nc3c21`, the pKi in data set [5] was 9.52; in [7] it was 5.30; in [1], 9.22; in data set [6], 8.94. Besides, the Ratio Ki in [8], in [9] and in data set [10] was greater than 8000 each time. Besides, the Stability result in data set [3] and in data set [4] was “Stable” throughout. The molecule also returned a solubility in data set [11] of less than 2 µM.

For `Cn1c(=O)n(CCN2CCN(c3ccc(OC(F)F)cc3)CC2)c2nc(N)n3nc(-c4ccco4)nc3c21`, the pKi is 9.57 in [5], 8.72 in data set [1] and 8.97 in data set [6]. For the same molecule, the inhibition in [2] was found to be 34%. Besides, the Stability entry in data set [3] and in data set [4] was “Stable” in each case.

In [1], `Cn1c(=O)n(CCN2CCN(c3ccc(C(F)(F)F)cc3)CC2)c2nc(N)n3nc(-c4ccco4)nc3c21` gave a pKi of 8.51. In addition, the inhibition in data set [2] was determined as 57%. Also, the Stability result in data set [3] and in data set [4] was “Stable” in each case.

In data set [1], `COCCOc1ccc(N2CCN(CCn3c(=O)n(C)c4c3nc(N)n3nc(-c5ccco5)nc43)CC2)cc1F` had a pKi of 9.15. In addition, the inhibition in data set [2] turned out to be 68%. Moreover, the Stability result in data set [3] and in [4] was “Stable” in each case.

The molecule `COCCOc1c(F)cc(N2CCN(CCn3c(=O)n(C)c4c3nc(N)n3nc(-c5ccco5)nc43)CC2)cc1F` gave a pKi in data set [1] of 9.22. Besides, in data set [2], the inhibition was determined as 65%. Moreover, the Stability entry in data set [3] and in data set [4] was “Stable” in each case.

Take `Cc1nc2cc(N3CCN(CCn4c(=O)n(C)c5c4nc(N)n4nc(-c6ccco6)nc54)CC3)c(F)cc2o1`: the pKi in [5] was 9.82; in data set [1], 9.40; in data set [6], 10.30. Also, the inhibition in [2] is 48%. The Stability entry in data set [3] and in data set [4] was “Stable” throughout.

Take `COc1ccc(N2CCN(CCn3c(=O)n(C)c4c3nc(N)n3nc(-c5ccco5)nc43)CC2)cc1`: the pKi in data set [5] was 9.68; in data set [1] it was 9.00; in [6] it was 9.24. Moreover, the inhibition in data set [2] is 58%. Further, the Stability result in [3] and in data set [4] was “Stable” each time.

Consider `Cn1c(=O)n(CCN2CCN(c3ccc(OC4CCOCC4)cc3)CC2)c2nc(N)n3nc(-c4ccco4)nc3c21`, for which the pKi in [5] is 9.59; in [1], 9.52. The molecule also showed an inhibition in data set [2] of 56%. In addition, the Stability result in [3] and in [4] was “Stable” in each case.

For the molecule `COCCOc1cc(F)c(N2CCN(CCn3c(=O)n(C)c4c3nc(N)n3nc(-c5ccco5)nc43)CC2)cc1F`, the pKi in [5] is 8.92; in data set [1], 9.05. This molecule gave an inhibition in data set [2] of 58%. For the same molecule, the Stability result in data set [3] and in data set [4] was “Stable” throughout.

Consider `Cn1c(=O)n(CCN2CCN(c3ccc(F)cc3F)CC2)c2nc(N)n3nc(-c4ccco4)nc3c21`, for which the pKi in data set [5] was 10.15; in [1] it was 9.00. This molecule displayed an inhibition in data set [2] of 32%. The Stability entry in [3] and in data set [4] was “Stable” each time.

`COCCOc1ccc(N2CCN(CCn3c(=O)n(C)c4c3nc(N)n3nc(-c5ccco5)nc43)CC2)cc1`: the pKi in [5] is 9.38; in data set [7], 5.77; in [1], 8.70; in data set [6], 9.55. For the same molecule, the Ratio Ki in data set [8] is 850; in data set [9], greater than 3000; in data set [10], greater than 2000. The Stability result in [3] and in [4] was “Stable” in each case. The molecule further showed a solubility in data set [11] of less than 6 µM.

Take `COCC(C)(C)Oc1ccc(N2CCN(CCn3c(=O)n(C)c4c3nc(N)n3nc(-c5ccco5)nc43)CC2)cc1`: the pKi is 8.68 in data set [5], 9.30 in [1] and 9.14 in [6]. For the same molecule, the inhibition in [2] worked out at 36%. Further, the Stability entry in [3] and in data set [4] was “Stable” in each case.

Regarding `Cn1c(=O)n(CCN2CCN(c3ccc(C#N)c(F)c3)CC2)c2nc(N)n3nc(-c4ccco4)nc3c21`, the pKi in [5] was 9.40; in data set [1], 9.30. Moreover, in data set [2], the inhibition came to 50%. The Stability entry in data set [3] and in [4] was “Stable” in each case.

Turning to `Cc1ccc(N2CCN(CCn3c(=O)n(C)c4c3nc(N)n3nc(-c5ccco5)nc43)CC2)cc1`, the values for the pKi in data set [5], in data set [1] and in data set [6] were 8.96, 8.85 and 9.13, respectively. In addition, in data set [2], the inhibition came out at 45%. Also, the Stability entry in data set [3] and in data set [4] was “Stable” throughout.

For the molecule `Cn1c(=O)n(CCN2CCN(c3ccc(OC4CCOC4)cc3)CC2)c2nc(N)n3nc(-c4ccco4)nc3c21` (stereo not given), the pKi in data set [5] was 9.66; in data set [1], 9.70. For the same molecule, the inhibition in [2] is 49%. Moreover, the Stability result in data set [3] and in [4] was “Stable” each time.

As for `COCCOc1ccc(N2CCN(CCn3c(=O)n(C)c4c3nc(N)n3nc(-c5nccs5)nc43)CC2)cc1`, the pKi is 8.92 in data set [5], 8.19 in data set [1] and 7.95 in data set [6]. Further, the inhibition in data set [2] was 19%. Moreover, the Stability result in data set [3] and in data set [4] was “Stable” throughout.

For `Cn1c(=O)n(CCN2CCN(c3nc(C(F)(F)F)cs3)CC2)c2nc(N)n3nc(-c4ccco4)nc3c21`, the negative-log Ki (pKi) is 9.05 in [5] and 8.92 in [1]. In data set [2], this molecule displayed an inhibition of 58%. Further, the Stability result in data set [3] and in data set [4] was “Stable” throughout.

For the molecule `Cc1ccc(N2CCN(CCn3c(=O)n(C)c4c3nc(N)n3nc(-c5ccco5)nc43)CC2)nc1`, the pKi in data set [5] is 9.40; in data set [1], 8.77; in data set [6], 9.19. Moreover, the inhibition in data set [2] is 61%. Also, the Stability result in [3] and in data set [4] was “Stable” each time.

As to `Cn1c(=O)n(CCN2CCN(c3ccc(OC4CC4)cc3)CC2)c2nc(N)n3nc(-c4ccco4)nc3c21`, the figures for the pKi in data set [5] and in data set [1] were 9.60 and 9.52, respectively. Also, in data set [2], the inhibition was 50%. Further, the Stability result in [3] and in data set [4] was “Stable” in each case.

With `COCC(C)Oc1ccc(N2CCN(CCn3c(=O)n(C)c4c3nc(N)n3nc(-c5ccco5)nc43)CC2)cc1` (stereo not given), the figures for the pKi in data set [5], in [1] and in [6] were 8.82, 9.40 and 9.38, respectively. This molecule also had an inhibition in data set [2] of 56%. The Stability result in [3] and in data set [4] was “Stable” throughout.

For the molecule `COc1ccc(N2CCN(CCn3c(=O)n(C)c4c3nc(N)n3nc(-c5ccco5)nc43)CC2)c(F)c1`, the pKi in data set [5] was 10.22; in data set [1] it was 9.40; in data set [6], 10.22. In data set [2], the inhibition came to 45%. For the same molecule, the Stability entry in [3] and in [4] was “Stable” throughout.
